Test results reported in ChEMBL document CHEMBL4270555, “Synthesis and biological evaluation of magnolol derivatives as melatonergic receptor agonists with potential use in depression” (Eur J Med Chem, 2018).
Activity calls are given as the source filed them. No cut-off for these calls is given here.

How the values were obtained:
[1] = Drug metabolism in Sprague-Dawley rat urine assessed as (2S,3S,4S,5R,6S)-3,4,5-trihydroxy-6-(5-(1-hydroxyallyl)-5'-(2-hydroxypropyl)-2'-methoxybiphenyl-2-yloxy)tetrahydro-2H-pyran-2-carboxylic acid formation at 100 mg/kg, po by UPLC-IT-TOF-MS analysis; format: ADME, organism-based; conditions: in vivo
Procedure, shortened: (§1)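 Male/unspecified SD rats (n = 6) housed individually in metabolic cages, dosed orally at 100.0 mg/kg; controls given 0.5% CMC-Na orally. Plasma, urine and faeces collected. LC-IT-TOF-MS on C18 column at 30 °C, formic acid (0.05%) water/acetonitrile gradient 5–100% B over 18 min, 0.2 mL/min; positive and negative ion modes with automatic MS/MS.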

[2] = tested on: Mus musculus; assay: Increase in 5-hydroxyindole-3-acetic acid level in Kunming mouse hypothalamus at 40 mg/kg, po treated for 7 days by HPLC-ECD analysis; format: functional, organism-based
Procedure, shortened: (§2)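 Male Kunming mice (18–20 g) given vehicle or 40 mg/kg for 7 days, then killed by cervical dislocation. Frontal cortex, hippocampus, striatum, hypothalamus and thalamus dissected on ice, homogenized in ice-cold 0.2 M perchloric acid with 0.1 mM EDTA, centrifuged 15,000 rpm, 20 min, 4 °C. Supernatant analysed by HPLC-ECD at +0.50 V; phosphate/octanesulfonate mobile phase pH 3.0 with 12% methanol. Levels in ng/g, mean ± SEM.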

[3] = tested on: Mus musculus; assay: Antidepressant activity in po dosed Kunming mouse assessed as decrease in immobility time by tail suspension test; format: functional; conditions: read-out: MED
Procedure, shortened: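 Male Kunming mice dosed orally at 10, 20 or 40 mg/kg, with fluoxetine and agomelatine 20 mg/kg as references. Mice were hung by the tail with tape about 1 cm from the tip, 50 cm above a box, for 6 min, isolated from sound and view. Immobility in the last 4 min was video-tracked; n = 10, mean ± SEM.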

[4] = Drug metabolism in Sprague-Dawley rat feces assessed as 5-allyl-5'-(1-hydroxyallyl)-2'-((2S,3R,4S,5S,6R)-3,4,5-trihydroxy-6-(hydroxymethyl)tetrahydro-2H-pyran-2-yloxy)biphenyl-2-yl hydrogen sulfate formation at 100 mg/kg, po by UPLC-IT-TOF-MS analysis; format: ADME, organism-based; conditions: in vivo
Procedure, shortened: (§3)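 Rats (n = 6) housed in metabolic cages received 100.0 mg/kg orally; controls received 0.5% CMC-Na. Plasma, urine and faeces were collected and analyzed by LC-IT-TOF-MS on a C18 column at 30 °C. Gradient 5–100% acetonitrile with 0.05% formic acid over 18 min at 0.2 mL/min; positive and negative ion MS/MS.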

[5] = Toxicity in po dosed Sprague-Dawley rat measured continuously for first 4 hrs followed by measured every hour for next 24 hrs and at 6 hrs intervals for following 48 hrs post dose; format: organism-based; conditions: in vivo
Procedure, shortened: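 Followed OECD 425 in adult SD rats (180–220 g), three groups of six. Vehicle control received 0.5% CMC-Na orally; separate male and female groups received 2000 mg/kg orally. Endpoints observed: behaviour, breathing, cutaneous effects, sensory nervous system responses, gastrointestinal effects and deaths.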

[6] = Drug metabolism in Sprague-Dawley rat feces assessed as (2R,2'R,3S,3'S,4S,4'S,5R,5'R,6S,6'S)-6,6'-(5,5'-diallylbiphenyl-2,2'-diyl)bis(oxy)bis(2-(hydroxymethyl)tetrahydro-2H-pyran-3,4,5-triol) formation at 100 mg/kg, po by UPLC-IT-TOF-MS analysis; format: ADME, organism-based; conditions: in vivo; procedure, shortened: as §3
[7] = Drug metabolism in Sprague-Dawley rat urine assessed as (2S,3R,4S,5S,6R)-2-(5,5'-diallyl-2'-methoxybiphenyl-2-yloxy)-6-(hydroxymethyl)tetrahydro-2H-pyran-3,4,5-triol formation at 100 mg/kg, po by UPLC-IT-TOF-MS analysis; format: ADME, organism-based; conditions: in vivo; procedure, shortened: as §1
[8] = Drug metabolism in Sprague-Dawley rat urine assessed as 5,5'-diallylbiphenyl-2,2'-diol formation at 100 mg/kg, po by UPLC-IT-TOF-MS analysis; format: ADME, organism-based; conditions: in vivo; procedure, shortened: as §1
[9] = Drug metabolism in Sprague-Dawley rat feces assessed as 5'-(1-hydroxyallyl)-5-propyl-2'-((2S,3R,4S,5S,6R)-3,4,5-trihydroxy-6-(hydroxymethyl)tetrahydro-2H-pyran-2-yloxy)biphenyl-2-yl hydrogen sulfate formation at 100 mg/kg, po by UPLC-IT-TOF-MS analysis; format: ADME, organism-based; conditions: in vivo; procedure, shortened: as §3
[10] = Drug metabolism in Sprague-Dawley rat urine assessed as 5-allyl-5'-(1-hydroxyallyl)-2'-((2S,3R,4S,5S,6R)-3,4,5-trihydroxy-6-(hydroxymethyl)tetrahydro-2H-pyran-2-yloxy)biphenyl-2-yl hydrogen sulfate formation at 100 mg/kg, po by UPLC-IT-TOF-MS analysis; format: ADME, organism-based; conditions: in vivo; procedure, shortened: as §1
[11] = tested on: Mus musculus; assay: Increase in ratio of 5-hydroxyindole-3-acetic acid to 5-hydroxytryptamine level in Kunming mouse hypothalamus at 40 mg/kg, po treated for 7 days by HPLC-ECD analysis; format: functional, organism-based; procedure, shortened: as §2
[12] = Drug metabolism in Sprague-Dawley rat urine assessed as 5'-(1-hydroxyallyl)-5-propyl-2'-((2S,3R,4S,5S,6R)-3,4,5-trihydroxy-6-(hydroxymethyl)tetrahydro-2H-pyran-2-yloxy)biphenyl-2-yl hydrogen sulfate formation at 100 mg/kg, po by UPLC-IT-TOF-MS analysis; format: ADME, organism-based; conditions: in vivo; procedure, shortened: as §1
[13] = Drug metabolism in Sprague-Dawley rat feces assessed as 5'-(1-hydroxyallyl)-5-(1-hydroxypropyl)-2'-((2S,3R,4S,5S,6R)-3,4,5-trihydroxy-6-(hydroxymethyl)tetrahydro-2H-pyran-2-yloxy)biphenyl-2-yl hydrogen sulfate formation at 100 mg/kg, po by UPLC-IT-TOF-MS analysis; format: ADME, organism-based; conditions: in vivo; procedure, shortened: as §3
[14] = Drug metabolism in Sprague-Dawley rat plasma assessed as 1-(2'-hydroxy-5'-(1-hydroxyallyl)-6-((2S,3R,4S,5S,6R)-3,4,5-trihydroxy-6-(hydroxymethyl)tetrahydro-2H-pyran-2-yloxy)biphenyl-3-yl)prop-2-en-1-one formation at 100 mg/kg, po by UPLC-IT-TOF-MS analysis; format: ADME, organism-based; conditions: in vivo; procedure, shortened: as §3
[15] = tested on: Mus musculus; assay: Increase in norepinephrine level in Kunming mouse hypothalamus at 40 mg/kg, po treated for 7 days by HPLC-ECD analysis; format: functional, organism-based; procedure, shortened: as §2
[16] = Drug metabolism in Sprague-Dawley rat plasma assessed as 5'-(1-hydroxyallyl)-5-propyl-2'-((2S,3R,4S,5S,6R)-3,4,5-trihydroxy-6-(hydroxymethyl)tetrahydro-2H-pyran-2-yloxy)biphenyl-2-yl hydrogen sulfate formation at 100 mg/kg, po by UPLC-IT-TOF-MS analysis; format: ADME, organism-based; conditions: in vivo; procedure, shortened: as §3
[17] = Drug metabolism in Sprague-Dawley rat plasma assessed as 5-allyl-5'-(1-hydroxyallyl)-2'-((2S,3R,4S,5S,6R)-3,4,5-trihydroxy-6-(hydroxymethyl)tetrahydro-2H-pyran-2-yloxy)biphenyl-2-yl hydrogen sulfate formation at 100 mg/kg, po by UPLC-IT-TOF-MS analysis; format: ADME, organism-based; conditions: in vivo; procedure, shortened: as §1
[18] = tested on: Mus musculus; assay: Increase in ratio of 5-hydroxyindole-3-acetic acid to 5-hydroxytryptamine level in Kunming mouse hippocampus at 40 mg/kg, po treated for 7 days by HPLC-ECD analysis; format: functional, organism-based; procedure, shortened: as §2
[19] = Drug metabolism in Sprague-Dawley rat urine assessed as (2R,2'R,3S,3'S,4S,4'S,5R,5'R,6S,6'S)-6,6'-(5,5'-diallylbiphenyl-2,2'-diyl)bis(oxy)bis(2-(hydroxymethyl)tetrahydro-2H-pyran-3,4,5-triol) formation at 100 mg/kg, po by UPLC-IT-TOF-MS analysis; format: ADME, organism-based; conditions: in vivo; procedure, shortened: as §1

C=CCc1ccc(O)c(-c2cc(CC=C)ccc2O[C@@H]2O[C@H](CO)[C@@H](O)[C@H](O)[C@H]2O)c1
Drug metabolism [1]: Metabolite_Detected | Activity [2]: Active | minimal effective dose [3]: 10 mg/kg | Drug metabolism [4]: Metabolite_Detected | LD50 at 76 h [5]: > 2000 mg/kg | Drug metabolism [6]: Metabolite_Detected | Drug metabolism [7]: Metabolite_Detected | Drug metabolism [8]: Metabolite_Detected | Drug metabolism [9]: Metabolite_Detected | Drug metabolism [10]: Metabolite_Notdetected | Activity [11]: Active | Drug metabolism [12]: Metabolite_Notdetected | Drug metabolism [13]: Metabolite_Notdetected | Drug metabolism [14]: Metabolite_Notdetected | Activity [15]: Active | Drug metabolism [16]: Metabolite_Notdetected | Drug metabolism [17]: Metabolite_Notdetected | Activity [18]: Active | Drug metabolism [19]: Metabolite_Detected
